ChEMBL document CHEMBL4619818, “Mining Public Domain Data to Develop Selective DYRK1A Inhibitors” (ACS Med Chem Lett, 2020)
Converted amounts (≈) assume the structure as drawn. Values belong to the molecule of their own block, whether it stands above or below them.

Experiments:
[1] = target: T1, Dual specificity tyrosine-phosphorylation-regulated kinase 1A (Homo sapiens, UniProt Q13627); assay: Inhibition of DYRK1A (unknown origin) at 1 uM by PanQinase assay relative to control
[2] = target: Cyclin-dependent kinase 2 (Homo sapiens) (UniProt P24941); assay: Inhibition of CDK2 (unknown origin) at 1 uM by PanQinase assay relative to control
[3] = target: T1, Dual specificity tyrosine-phosphorylation-regulated kinase 1A; assay: Inhibition of recombinant human N-terminal Hex-tagged DYRK1A (127 to 485 residues) expressed in Escherichia coli BL21 (DE3) incubated for 1.5 hrs by TR-FRET assay
[4] = target: T1, Dual specificity tyrosine-phosphorylation-regulated kinase 1A; assay: Inhibition of recombinant human DYRK1A (129 to 509 residues) expressed in mammalian expression system at 1 uM by DiscoverX competition binding assay relative to control
How it was run: (§1)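 Competition binding assay with test compound at 1 µM inhibitor concentration. Result expressed as percent inhibition, single determination (n=1). The kinome-wide panel also gave a selectivity score, S-Score(40).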

[5] = target: Dual specificity tyrosine-phosphorylation-regulated kinase 1B (Homo sapiens) (UniProt Q9Y463); assay: Inhibition of recombinant human full length DYRK1B (1 to 629 residues) expressed in bacterial expression system at 1 uM by DiscoverX competition binding assay relative to control; how it was run: as §1
[6] = target: T2, Dual specificity tyrosine-phosphorylation-regulated kinase 2 (Homo sapiens) (UniProt Q92630); assay: Inhibition of recombinant human full length DYRK2 (1 to 528 residues) expressed in mammalian expression system at 1 uM by DiscoverX competition binding assay relative to control; how it was run: as §1
T2 sequence (whole entry): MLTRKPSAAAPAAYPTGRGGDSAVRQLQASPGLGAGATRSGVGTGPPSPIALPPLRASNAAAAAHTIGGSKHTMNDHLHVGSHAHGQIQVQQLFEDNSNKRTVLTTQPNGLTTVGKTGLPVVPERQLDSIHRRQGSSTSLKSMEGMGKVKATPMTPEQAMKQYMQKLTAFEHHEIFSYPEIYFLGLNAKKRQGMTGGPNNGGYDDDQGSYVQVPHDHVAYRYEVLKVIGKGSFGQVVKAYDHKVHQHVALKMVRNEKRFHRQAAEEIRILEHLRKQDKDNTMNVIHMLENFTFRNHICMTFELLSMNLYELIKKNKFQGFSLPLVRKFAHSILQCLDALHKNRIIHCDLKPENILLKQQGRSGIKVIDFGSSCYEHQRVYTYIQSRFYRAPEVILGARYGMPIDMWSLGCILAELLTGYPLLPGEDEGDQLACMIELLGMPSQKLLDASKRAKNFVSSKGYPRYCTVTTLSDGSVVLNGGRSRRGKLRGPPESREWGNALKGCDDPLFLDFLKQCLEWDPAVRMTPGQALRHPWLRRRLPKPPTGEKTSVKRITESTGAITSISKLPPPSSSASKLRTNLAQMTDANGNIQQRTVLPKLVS

[7] = target: Dual specificity protein kinase CLK1 (Homo sapiens) (UniProt P49759); assay: Inhibition of recombinant human full length CLK1 (1 to 484 residues) expressed in bacterial expression system at 1 uM by DiscoverX competition binding assay relative to control; how it was run: as §1
[8] = target: Dual specificity protein kinase CLK2 (Homo sapiens) (UniProt P49760); assay: Inhibition of recombinant human partial length CLK2 (144 to 484 residues) expressed in bacterial expression system at 1 uM by DiscoverX competition binding assay relative to control; how it was run: as §1
[9] = target: Dual specificity protein kinase CLK3 (Homo sapiens) (UniProt P49761); assay: Inhibition of recombinant human full length CLK3 (1 to 490 residues) expressed in bacterial expression system at 1 uM by DiscoverX competition binding assay relative to control; how it was run: as §1
[10] = target: Cyclin-dependent kinase 2 (Homo sapiens) (UniProt P24941); assay: Inhibition of recombinant human full length CDK2 (1 to 298 residues) expressed in bacterial expression system at 1 uM by DiscoverX competition binding assay relative to control; how it was run: as §1
[11] = target: Glycogen synthase kinase-3 beta (Homo sapiens) (UniProt P49841); assay: Inhibition of recombinant human full length GSK3beta (1 to 433 residues) expressed in mammalian expression system at 1 uM by DiscoverX competition binding assay relative to control; how it was run: as §1
[12] = Metabolic stability in human liver microsomes assessed as intrinsic clearance; format: ADME, Microsome; details: read-out: CLH
How it was run: (§2)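 Microsomal incubations with human or rat liver microsomes. Intrinsic clearance given in µL/min/mg; values are the mean of n = 2.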

[13] = Metabolic stability in rat liver microsomes assessed as intrinsic clearance; format: ADME, Microsome; details: read-out: CLH; how it was run: as §2
[14] = Thermodynamic solubility of compound at pH 6.8; format: physicochemical; details: buffer, read-out: Therm_solubility
How it was run: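 Thermodynamic (intrinsic) solubility by shake-flask method in PBS buffer at pH 6.8. Reported in mg/mL from a single experiment.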

[15] = Apparent permeability from apical to basolateral side in dog MDCK-MDR1 cells; format: ADME, cell-based, Canis lupus familiaris
How it was run: (§3)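 MDCK cells transfected with human MDR1 gene. Apparent permeability coefficient (Papp, 10^-6 cm/s) measured across the cell layer in each direction, apical to basolateral and basolateral to apical. Mean values reported; efflux ratio taken as Papp B2A / Papp A2B.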

[16] = Apparent permeability from basolateral to apical side in dog MDCK-MDR1 cells; format: ADME, cell-based, Canis lupus familiaris; how it was run: as §3
[17] = Efflux ratio of apparent permeability from basolateral to apical side over apical to basolateral side in dog MDCK-MDR1 cells; format: ADME, cell-based, Canis lupus familiaris
How it was run: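 MDCK cells transfected with human MDR1 gene (Cyprotex assay); permeability coefficient (Papp) measured in both directions, apical to basolateral and basolateral to apical; efflux ratio taken as mean Papp B2A divided by mean Papp A2B.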

[18] = target: T1, Dual specificity tyrosine-phosphorylation-regulated kinase 1A; assay: Binding affinity to DYRK1A (unknown origin) assessed as dissociation constant measured for 60 to 300 sec by SPR analysis

Chain of Dual specificity protein kinase CLK1 (Homo sapiens) (P49759 whole entry, looked up, the tested form may be a part): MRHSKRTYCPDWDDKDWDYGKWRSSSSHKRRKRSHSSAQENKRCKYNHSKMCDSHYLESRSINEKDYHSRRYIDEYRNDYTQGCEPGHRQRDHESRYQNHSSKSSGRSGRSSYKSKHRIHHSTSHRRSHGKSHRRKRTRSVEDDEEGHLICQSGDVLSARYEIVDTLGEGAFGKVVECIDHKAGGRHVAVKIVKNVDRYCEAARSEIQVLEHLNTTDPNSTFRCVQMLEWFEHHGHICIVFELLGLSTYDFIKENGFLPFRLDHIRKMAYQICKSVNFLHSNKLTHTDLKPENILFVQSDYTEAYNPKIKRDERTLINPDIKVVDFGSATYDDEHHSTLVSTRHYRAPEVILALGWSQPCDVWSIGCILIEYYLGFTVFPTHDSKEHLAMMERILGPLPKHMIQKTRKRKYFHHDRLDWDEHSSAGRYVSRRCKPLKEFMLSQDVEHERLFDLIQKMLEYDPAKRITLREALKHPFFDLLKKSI
Chain of Glycogen synthase kinase-3 beta (Homo sapiens) (P49841 whole entry, looked up, the tested form may be a part): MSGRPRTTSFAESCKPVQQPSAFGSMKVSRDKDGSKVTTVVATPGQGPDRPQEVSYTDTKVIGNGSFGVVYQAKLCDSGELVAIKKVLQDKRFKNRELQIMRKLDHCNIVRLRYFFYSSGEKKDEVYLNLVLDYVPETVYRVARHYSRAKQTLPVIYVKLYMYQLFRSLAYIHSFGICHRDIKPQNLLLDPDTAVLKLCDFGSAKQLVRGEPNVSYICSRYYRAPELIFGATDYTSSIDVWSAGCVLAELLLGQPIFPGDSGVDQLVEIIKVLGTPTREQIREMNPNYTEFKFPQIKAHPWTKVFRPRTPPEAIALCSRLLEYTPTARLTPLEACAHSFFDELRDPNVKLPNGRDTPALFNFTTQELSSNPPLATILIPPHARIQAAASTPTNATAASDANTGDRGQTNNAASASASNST
Chain of Dual specificity protein kinase CLK3 (Homo sapiens) (P49761 whole entry, looked up, the tested form may be a part): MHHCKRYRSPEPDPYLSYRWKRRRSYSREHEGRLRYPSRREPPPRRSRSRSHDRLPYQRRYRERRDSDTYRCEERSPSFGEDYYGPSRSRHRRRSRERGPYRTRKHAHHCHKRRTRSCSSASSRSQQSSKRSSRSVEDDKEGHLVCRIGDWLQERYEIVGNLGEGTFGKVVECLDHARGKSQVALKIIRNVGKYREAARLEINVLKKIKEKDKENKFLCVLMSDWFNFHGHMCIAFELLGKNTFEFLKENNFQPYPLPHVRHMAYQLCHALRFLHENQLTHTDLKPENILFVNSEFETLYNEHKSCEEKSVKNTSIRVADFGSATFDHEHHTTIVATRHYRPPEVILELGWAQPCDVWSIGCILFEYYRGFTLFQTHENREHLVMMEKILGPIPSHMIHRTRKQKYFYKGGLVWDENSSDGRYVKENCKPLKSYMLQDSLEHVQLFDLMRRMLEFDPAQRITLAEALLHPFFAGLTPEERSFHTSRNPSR
Chain of Dual specificity protein kinase CLK2 (Homo sapiens) (P49760 whole entry, looked up, the tested form may be a part): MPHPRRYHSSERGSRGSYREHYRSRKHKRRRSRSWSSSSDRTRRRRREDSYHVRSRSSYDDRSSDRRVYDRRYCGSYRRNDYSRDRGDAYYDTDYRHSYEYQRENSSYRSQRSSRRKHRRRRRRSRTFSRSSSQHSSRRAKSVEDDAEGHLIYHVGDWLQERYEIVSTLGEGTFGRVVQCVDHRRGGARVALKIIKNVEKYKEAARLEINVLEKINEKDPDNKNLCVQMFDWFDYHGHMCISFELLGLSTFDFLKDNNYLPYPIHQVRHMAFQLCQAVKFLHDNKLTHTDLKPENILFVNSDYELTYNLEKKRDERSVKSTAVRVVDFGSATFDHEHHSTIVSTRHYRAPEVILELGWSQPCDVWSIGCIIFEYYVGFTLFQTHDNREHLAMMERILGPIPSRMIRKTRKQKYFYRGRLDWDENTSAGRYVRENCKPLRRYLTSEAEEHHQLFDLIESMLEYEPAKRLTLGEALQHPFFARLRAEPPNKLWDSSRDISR
Chain of Dual specificity tyrosine-phosphorylation-regulated kinase 1B (Homo sapiens) (Q9Y463 whole entry, looked up, the tested form may be a part): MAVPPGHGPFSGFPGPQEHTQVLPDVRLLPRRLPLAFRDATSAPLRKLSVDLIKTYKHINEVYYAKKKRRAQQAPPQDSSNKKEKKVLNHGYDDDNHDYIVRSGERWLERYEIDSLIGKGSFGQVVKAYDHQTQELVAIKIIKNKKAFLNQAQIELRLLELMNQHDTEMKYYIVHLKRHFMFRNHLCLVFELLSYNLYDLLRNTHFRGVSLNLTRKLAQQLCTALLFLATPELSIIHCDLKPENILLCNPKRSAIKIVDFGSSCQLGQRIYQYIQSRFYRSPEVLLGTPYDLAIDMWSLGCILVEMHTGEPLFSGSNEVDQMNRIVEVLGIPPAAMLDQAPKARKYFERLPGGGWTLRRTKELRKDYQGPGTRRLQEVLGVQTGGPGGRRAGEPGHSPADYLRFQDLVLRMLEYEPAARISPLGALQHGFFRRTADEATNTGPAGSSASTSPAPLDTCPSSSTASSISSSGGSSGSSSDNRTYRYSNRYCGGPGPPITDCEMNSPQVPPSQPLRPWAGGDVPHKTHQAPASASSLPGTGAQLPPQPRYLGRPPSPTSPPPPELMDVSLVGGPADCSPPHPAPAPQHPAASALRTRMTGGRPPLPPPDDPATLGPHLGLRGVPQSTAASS

inhibition [1]: 97% | inhibition [2]: 98% | IC50 [3]: 38 nM
Compound: c1ccc(Nc2nccc(-c3cnn4ncccc34)n2)cc1

IC50 [3]: 103 nM
Compound: N#Cc1ccc(Nc2nccc(-c3cnn4ncccc34)n2)cc1

IC50 [3]: 12 nM
Compound: COc1cccc(Nc2nccc(-c3cnn4ncccc34)n2)c1 [PYRAZOLOPYRIDAZINE 1]

Compound: Cc1cccc(N(C)c2nccc(-c3cnn4ncccc34)n2)c1
IC50 [3]: 76 nM | inhibition [4]: 65% | inhibition [5]: 0% | inhibition [6]: 19% | inhibition [7]: 59% | inhibition [8]: 59% | inhibition [9]: 6% | inhibition [10]: 12% | inhibition [11]: 4% | microsomal CLint [12]: 75 µL/min/mg | microsomal CLint [13]: 805 µL/min/mg | solubility thermodynamic [14]: 10 µg/mL (≈ 31.6 µM) | Papp A→B [15]: 20.9 ×10⁻⁶ cm/s | Papp B→A [16]: 20.1 ×10⁻⁶ cm/s | efflux ratio [17]: 0.96

IC50 [3]: 64 nM
Compound: Cc1ccccc1Nc1nccc(-c2cnn3ncccc23)n1

IC50 [3]: 97 nM
Compound: COc1cccc(N(C)c2nccc(-c3cnn4ncccc34)n2)c1

inhibition [1]: 79% | inhibition [2]: 33% | IC50 [3]: 186 nM
Compound: CN(c1ccccc1)c1nccc(-c2cnn3ncccc23)n1

IC50 [3]: 137 nM
Compound: COc1ccccc1Nc1nccc(-c2cnn3ncccc23)n1

IC50 [3]: 5 nM
Compound: N#Cc1cccc(Nc2nccc(-c3cnn4ncccc34)n2)c1 [GW778894X]

IC50 [3]: 7 nM | Kd [18]: 8.9 nM
Compound: Cc1cccc(Nc2nccc(-c3cnn4ncccc34)n2)c1
